# Screens from PubChem BioAssay.
# TAAR1 antag: human TAAR1 antagonists, primary screen, Fluo-8 calcium fluorescence, CHO RD-HGA16 cells; AID 624466, 2012; inhibition, % at 3 µM; Trace amine-associated receptor 1 (Homo sapiens), Q96RJ0; actives 1.5% (n = 360,000); antagonist;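 active = inhibition above a per-plate cutoff, the mean inhibition of test compounds on that plate plus 3 SD, cut at about 49% in these data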;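 note: 0% = DMSO plus EC80 beta-PEA response and 100% = DMSO alone without agonist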
#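 Test system: RD-HGA16 CHO cells with stable hTAAR1 and Gα16 / Probe or stimulus: EC80 β-phenethylamine stimulus / Times: seeding 17-24 h prior, 75-min 37 °C, 30-min RT dye loading / Detection: Fluo-8 calcium-sensitive fluorescence / Read-out basis: % inhibition scaled between DMSO and EC80 PEA controls / Repeats: singlicate, one well per test compound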
# OX1R antag-1: antagonists of human orexin 1 receptor (OX1R) | Orexin/Hypocretin receptor type 1 (Homo sapiens), O43613 | OX1R-expressing cells, FRET antagonist read-out | inhibition, % at 6.6 µM | actives 1.8% (n = 330,000); in the data active = inhibition mostly above about 38%, no sharp cut-off; inactive = mostly below about 40%;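 note: 0% = agonist challenge alone and 100% = reference antagonist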
# Target sequence (O43613 whole entry, looked up): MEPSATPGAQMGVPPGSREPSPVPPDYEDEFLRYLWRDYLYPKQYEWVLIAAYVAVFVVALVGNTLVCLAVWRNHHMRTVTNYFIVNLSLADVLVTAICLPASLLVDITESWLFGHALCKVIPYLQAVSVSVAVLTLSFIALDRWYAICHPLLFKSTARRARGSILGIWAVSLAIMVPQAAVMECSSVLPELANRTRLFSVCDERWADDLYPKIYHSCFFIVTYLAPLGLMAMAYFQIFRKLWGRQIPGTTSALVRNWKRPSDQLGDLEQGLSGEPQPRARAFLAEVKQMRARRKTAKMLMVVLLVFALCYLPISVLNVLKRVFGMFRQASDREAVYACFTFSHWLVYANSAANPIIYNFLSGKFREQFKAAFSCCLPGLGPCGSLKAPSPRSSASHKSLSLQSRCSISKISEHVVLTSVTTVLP
# GalR3 antag: GalR3 antagonists in HEK293 cells, primary screen, cell-based, fluorescence readout; HEK293 GalR3-CNG cAMP membrane potential fluorescence; galR3 body fused to GalR1 C-terminus; AID 651719, 2012; inhibition, % at 3 µM; Galanin receptor type 3 (Homo sapiens), O60755; actives 0.44% (n = 360,000);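 active = inhibition above the screen-wide average plus 3 SD, cut at about 13% in these data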;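 note: forskolin and galanin both at EC90 stimulate the cells; cAMP rise reported by CNG channel membrane potential dye signal; 0% = forskolin plus galanin with DMSO and 100% = forskolin alone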
# TAAR1 ag: human TAAR1 agonists, primary screen, Fluo-8 calcium fluorescence, CHO RD-HGA16 cells; vehicle wells 0%, saturating PEA agonist 100%; activation, % at 3 µM; actives 0.99% (n = 360,000);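 active = activation above the mean activation of all test compounds in the run plus 3 SD, cut at about 38% in these data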
#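 Assay system: CHO-derived RD-HGA16 cells with stable Gα16 and human TAAR1; timing: 17-24 h seeding, 75 min 37 °C dye, 30 min RT; read-out: % activation from peak over basal fluorescence ratio, DMSO-to-PEA scaled; measured by: kinetic Fluo-8 calcium fluorescence; benchmarks: low control DMSO, high control PEA (EC100); doses: 3 µM single concentration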
# CHO parental Ca: ATP-evoked calcium signal inhibitors, parental CHO, primary screen, counter-screen for OX1R antagonist project, cell-based, fluorescence, Fluo-8 calcium dye | parental CHO-K1, ATP-induced calcium, Fluo-8 fluorescence | inhibition, % at 5.6 µM | actives 0.63% (n = 330,000);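 active = inhibition above that plate's mean sample inhibition plus 3 SD, cut at about 26% in these data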;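 note: 0% = ATP-challenged DMSO wells and 100% = DMSO wells without ATP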
#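 Material – parental CHO cells · Reagent – ATP stimulus · Compound – single nominal dose of 5.6 µM per compound · Detection – Fluo-8 fluorescence · Read-out basis – percent inhibition of calcium signal · Controls – ATP-challenged DMSO wells low, unchallenged DMSO wells high · Repeats – no replicates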
# OX1R antag-2: OX1R (HCRTR1) antagonists, primary screen, fluorescence, CHO/OX1R cells, Fluo-8 calcium, orexin A; Fluo-8 calcium fluorescence; AID 434989, 2010; inhibition, % at 5 µM; actives 0.43% (n = 330,000);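 active = inhibition above its plate's threshold, mean inhibition of all tested compounds on the plate plus 3 SD, cut at about 37% in these data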;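 note: 0% = orexin A challenge wells and 100% = SB-334867-A antagonist wells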
# Active calls of the source: *; / = no result shown. In the library only some 4.2% were active in any assay of this set; here they are far more common.
SMILES,TAAR1 antag,OX1R antag-1,GalR3 antag,TAAR1 ag,CHO parental Ca,OX1R antag-2
CCCNC(=O)COc1ncnc2sc(C)c(C)c12,-17,-2,-2,7,-20,-8
C#CCOC(=O)C[N+](C)(C)CC=C,10,3,-2,0,-17,10
C#CCOCCOCCOCCNc1nc(N2CCN(C(=O)CCCCCCCCCCNC(=O)[C@H](CCCCN)n3cc(C)nn3)CC2)nc(N2CCN(C(=O)CCCCCCCCCCNC(=O)[C@@H]([C@H](C)CC)n3cc(CCCCCN)nn3)CC2)n1,/,-4,/,/,73*,-8
COc1ccccc1NC(=O)CSc1nnnn1-c1ccc(C(=O)O)cc1,-19,10,-4,1,-2,-6
O=C(Nc1nc2ccccc2s1)C1CCCN1S(=O)(=O)c1ccc(Cl)cc1 (stereo unspecified),-14,54*,-4,4,-25,0
CN(c1ccccc1)S(=O)(=O)c1cccc(NC(=O)CCNC(=O)c2ccc(Cl)cc2)c1,37,1,-4,4,-18,11
O=C(NCc1cccnc1)c1cccn2c(=O)c3sccc3nc12,-6,61*,-1,9,-19,-37
Cn1c(=O)c(C(=O)COC(=O)c2cc(C3CC3)nc3ccccc23)c(N)n(Cc2ccccc2)c1=O,-4,59,-4,4,-1,-3
Cc1ccc(S(=O)(=O)Nc2cc(=O)[nH]c(SCC(=O)Nc3cccc(C)c3)n2)cc1,-22,25,-5,1,-5,-10
COc1cc2c(cc1NC(=O)C(C)OC(=O)/C=C/c1ccc(OC(F)F)cc1)oc1ccccc12 (stereo unspecified),21,15,-3,0,-13,-21
CCOc1ccc(C(c2nnnn2C(C)(C)C)N2CCN(C(=O)c3ccco3)CC2)cc1 (stereo unspecified),6,7,-7,-1,-17,-14
NS(=O)(=O)c1ccc(N=Nc2c[nH]c(=O)c(O)c2)cc1,-4,42*,-8,6,3,5
O=C(Nc1cccnc1)c1ccc2c(c1)C(=O)N(CC1CCCO1)C2=O (stereo unspecified),-18,73*,-4,10,-6,-5
CS(=O)(=O)c1ccc(Cl)c(NC(=O)COC(=O)c2cccc(S(=O)(=O)N3CCCCC3)c2)c1,-7,19,0,2,-15,-5
CCN(CC)S(=O)(=O)c1cc(NC(=O)c2cc(-c3ccccn3)nc3ccccc23)ccc1C,55*,15,-1,16,-17,-22
Cc1nn(C(C)C(=O)NCc2ccco2)c(C)c1[N+](=O)[O-] (stereo unspecified),-14,9,-4,0,-4,-5
Cc1ccccc1OCc1nnc(SC(C)C(=O)O)n1Cc1ccccc1 (stereo unspecified),2,63*,0,10,-20,4
CCOC(=O)NC(NCC(O)c1ccccc1)(C(F)(F)F)C(F)(F)F (stereo unspecified),56*,10,-3,67*,2,-7
Cc1ccc(S(=O)(=O)Nc2cc(C(C(=O)OC(C)C)C(=O)C(F)(F)F)c(O)c3ccccc23)c(C)c1 (stereo unspecified),-19,114*,-4,0,31*,51*
Cc1ccc([C@H]2C(C(=O)O)=CC[C@@H](c3ccc(C)cc3)N2S(=O)(=O)c2ccccc2C)cc1,-1,45*,2,0,-19,0
Oc1ccc(/C=N/Nc2ncc(Br)cn2)c(O)c1,-8,10,-2,5,-14,-13
C/C(=N\NC(=O)c1ccc([N+](=O)[O-])cc1)c1cc2ccccc2oc1=O,-3,68*,-9,1,0,-2
C=CCNc1nc(NCc2ccc(N(C)C)cc2)c2sc(-c3ccccc3)cc2n1,-1,/,-8,1,/,/
Cc1onc(-c2ccccc2)c1-c1nnc(-c2ccccc2C(F)(F)F)o1,13,12,-5,0,-24,-31
O=C(c1cc(-c2ccccc2)nc2ccccc12)N1CCN(c2ccccc2O)CC1,55*,8,-4,7,-2,-13
COc1ccc(CN2CCN(C(=O)c3ccc(S(=O)(=O)N4CCCCCC4)cc3)CC2)cc1F,58*,/,-1,12,/,/
